Experimental data as given in ChEMBL document CHEMBL1921704, “Discovery of N-aryl-2-acylindole human glucagon receptor antagonists” (Bioorg Med Chem Lett, 2011).

Columns and labels:
[1] = Half life in rat at 1 mg/kg, iv and 2 mg/kg, po; type: ADME, organism-based; settings: in vivo
How it was run: (§1)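 Rat PK with dosing at 1 mg/kg IV and 2 mg/kg PO, vehicle DMSO/water/PEG400 15:35:55. Parameters were plasma clearance, Vd, t1/2, dose-normalised PO AUC and Cmax, and %F.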

[2] = Volume of distribution in rat at 1 mg/kg, iv and 2 mg/kg, po; type: ADME, organism-based; settings: in vivo; how it was run: as §1
Rattus norvegicus [3] = test: Dose normalised AUC in rat at 2 mg/kg, po; type: ADME, organism-based; parameters: dose 2 mg/kg, route oral; settings: in vivo; how it was run: as §1
Rattus norvegicus [4] = test: Dose normalised Cmax in rat at 1 mg/kg, iv and 2 mg/kg, po; type: ADME, organism-based; settings: in vivo; how it was run: as §1
Glucagon receptor [5] = target: T1, Glucagon receptor (Homo sapiens, UniProt P47871); test: Displacement of [125I]-glucagon from human glucagon receptor expressed in CHO cells after 4 to 12 hrs by scintillation proximity assay; type: cell-based
How it was run: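 Scintillation proximity assay on membranes from CHO cells expressing hGCGR, measuring inhibition of ¹²⁵I-labelled glucagon binding. IC50 reported as the average rounded to two significant figures, with standard error of the mean when more than one measurement was made.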

Glucagon receptor [6] = target: T1, Glucagon receptor; test: Antagonist activity at human glucagon receptor expressed in CHO cells assessed as inhibition of forskolin/glucagon-induced cAMP production preincubated for 30 mins before glucagon challenge measured after 30 mins using [125I]-cAMP by liquid scintillation counting; type: functional, cell-based
How it was run: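 Glucagon-induced cAMP production measured in CHO cells transfected with hGCGR. IC50 reported as the average rounded to two significant figures, with SEM when measured more than once.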

[7] = Oral bioavailability in rat at 2 mg/kg; type: ADME, organism-based; settings: in vivo; how it was run: as §1
[8] = Plasma clearance in rat at 1 mg/kg, iv and 2 mg/kg, po; type: ADME, organism-based; how it was run: as §1
[9] = Solubility of the compound; type: physicochemical
[10] = Oral bioavailability in rat; type: ADME, organism-based; settings: in vivo; how it was run: as §1
[11] = Clearance in rat; type: ADME, organism-based; settings: in vivo; how it was run: as §1

T1 sequence (P47871 whole entry): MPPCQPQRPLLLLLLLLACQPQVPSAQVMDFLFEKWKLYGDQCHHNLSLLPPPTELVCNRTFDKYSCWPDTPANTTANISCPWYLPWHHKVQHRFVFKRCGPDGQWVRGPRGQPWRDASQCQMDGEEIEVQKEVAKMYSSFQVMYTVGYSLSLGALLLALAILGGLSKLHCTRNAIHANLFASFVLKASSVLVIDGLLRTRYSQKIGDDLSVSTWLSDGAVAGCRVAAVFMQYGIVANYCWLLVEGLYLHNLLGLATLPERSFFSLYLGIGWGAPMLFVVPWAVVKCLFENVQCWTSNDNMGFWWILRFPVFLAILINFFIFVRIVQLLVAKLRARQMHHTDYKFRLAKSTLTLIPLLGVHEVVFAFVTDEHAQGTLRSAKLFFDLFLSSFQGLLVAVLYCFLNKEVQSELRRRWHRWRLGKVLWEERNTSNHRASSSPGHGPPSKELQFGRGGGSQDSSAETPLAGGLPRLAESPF

Row | IC50 (Glucagon receptor [5]) | IC50 (Glucagon receptor [6]) | SMILES | also measured
1 | 9.2 nM | 34 nM | CCC[C@@H](Cc1ccc(C(=O)NCCC(=O)O)cc1)C(=O)c1cc2cc(Cl)ccc2n1-c1cccc(C(F)(F)F)n1 | half-life [1]: 1.1 h; Vd [2]: 0.9 L/kg; AUC/dose (Rattus norvegicus [3]): 0.15 µM·h; Cmax/dose (Rattus norvegicus [4]): 70 nM; bioavailability [7]: 9.1%; clearance [8]: 24 mL/min/kg
2 | 5.7 nM | 17 nM | CCCCC[C@@H](Cc1ccc(C(=O)NCCC(=O)O)cc1)C(=O)c1cc2cc(OC(F)(F)F)ccc2n1-c1cccc(C(F)(F)F)c1 | 
3 |  |  | Cn1/c(=N\c2ccc(OC(F)(F)F)cc2)n(Cc2ccc(C(=O)Nc3nnn[nH]3)cc2)c2cc(Cl)c(Cl)cc21 | solubility [9]: Insoluble
4 | 24 nM | 35 nM | CCCC(Cc1ccc(C(=O)NCCC(=O)O)cc1)C(=O)c1cc2cc(Cl)ccc2n1-c1cccc(OC(F)(F)F)c1 (single isomer, unassigned) | 
5 | 23 nM | 39 nM | CCCC(Cc1ccc(C(=O)NCCC(=O)O)cc1)C(=O)c1cc2cc(Cl)ccc2n1-c1ccc(OC)c(C(F)(F)F)c1 (single isomer, unassigned) | 
6 | 110 nM |  | CCCC(Cc1ccc(C(=O)NCCC(=O)O)cc1)C(=O)c1cc2cc(Cl)ccc2n1-c1cc(Cl)cc(Cl)c1 (single isomer, unassigned) | 
7 | 52 nM | 52 nM | CCCC(Cc1ccc(C(=O)NCCC(=O)O)cc1)C(=O)c1cc2cc(Cl)ccc2n1-c1ccc(C(C)(C)C)cc1 (single isomer, unassigned) | bioavailability [10]: 38%; clearance [11]: 4.7 mL/min/kg
8 | 51 nM |  | O=C(Nc1nnn[nH]1)c1ccc(Cn2c(C(=O)c3ccc(OC(F)(F)F)cc3)cc3ccc(C(F)(F)F)cc32)cc1 | bioavailability [10]: 40%; clearance [11]: 10 mL/min/kg
9 | 16 nM | 42 nM | CCCC[C@@H](Cc1ccc(C(=O)NCCC(=O)O)cc1)C(=O)c1cc2cc(Cl)ccc2n1-c1cccc(C(F)(F)F)c1 | 
10 | 28 nM | 45 nM | CCCC(Cc1ccc(C(=O)NCCC(=O)O)cc1)C(=O)c1cc2cc(Cl)ccc2n1-c1ccc(OC(F)(F)F)cc1 (single isomer, unassigned) | 
11 | 12 nM | 17 nM | CCCC(Cc1ccc(C(=O)NCCC(=O)O)cc1)C(=O)c1cc2cc(Cl)ccc2n1-c1ccc(Cl)c(C(F)(F)F)c1 (single isomer, unassigned) | half-life [1]: 1.3 h; Vd [2]: 0.84 L/kg; AUC/dose (Rattus norvegicus [3]): 0.52 µM·h; Cmax/dose (Rattus norvegicus [4]): 150 nM; bioavailability [7]: 17%; clearance [8]: 9.2 mL/min/kg
12 | 47 nM | 150 nM | CCCC(Cc1ccc(C(=O)NCCC(=O)O)cc1)C(=O)c1cc2cc(Cl)ccc2n1-c1cccc(F)c1 (single isomer, unassigned) | 
13 | 10 nM | 20 nM | CCCCC[C@@H](Cc1ccc(C(=O)NCCC(=O)O)cc1)C(=O)c1cc2cc(F)ccc2n1-c1cccc(C(F)(F)F)c1 | 
14 | 37 nM | 55 nM | O=C(O)CCNC(=O)c1ccc(C[C@H](CC2CC2)C(=O)c2cc3cc(Cl)ccc3n2-c2cccc(C(F)(F)F)c2)cc1 | 
